Screening results from PubChem BioAssay.
Granule exo inh = blocks lytic granule exocytosis | TALL-104 LAMP-1 surface exposure, flow cytometry; cells stimulated with thapsigargin and PMA | inhibition, % at 10 µM | actives 0.66% (n = 360,000);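 active means inhibition above about 55%, limit read from the data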
B2AR ag = human beta-2 adrenergic receptor agonism by FAP | Am2.2-beta2AR cells, FAP receptor internalization, flow cytometry | response, % (no concentration beside the values) | actives 0.43% (n = 340,000);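 active means response above a set limit, near 3 SD of response in nonfluorescent compounds, cut at about 42% in these data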
Target sequence (P07550 whole entry, looked up): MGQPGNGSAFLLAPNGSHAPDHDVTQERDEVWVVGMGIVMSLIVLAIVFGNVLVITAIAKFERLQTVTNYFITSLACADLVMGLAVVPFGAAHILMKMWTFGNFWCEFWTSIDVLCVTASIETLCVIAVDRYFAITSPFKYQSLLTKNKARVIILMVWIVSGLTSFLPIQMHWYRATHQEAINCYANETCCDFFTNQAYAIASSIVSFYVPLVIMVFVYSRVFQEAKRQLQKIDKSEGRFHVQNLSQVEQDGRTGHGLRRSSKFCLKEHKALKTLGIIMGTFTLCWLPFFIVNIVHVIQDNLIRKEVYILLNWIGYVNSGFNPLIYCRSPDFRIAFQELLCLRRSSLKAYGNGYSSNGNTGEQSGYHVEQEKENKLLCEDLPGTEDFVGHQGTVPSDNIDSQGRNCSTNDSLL
MPTP block = inhibitors of mitochondrial permeability transition pore | isolated mouse mitochondria, Ca2+ swelling absorbance, 30 min | inhibition, % at 10 µM | actives 1.4% (n = 360,000);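 active means inhibition of 50% or more, scaled per plate between neutral and stimulator controls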;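 further: 0% = DMSO wells given calcium and 100% = 1 mM EGTA wells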
T cell modulator = modulates CD8 T cell binding to vesicles | 2C CD8+ T cell-vesicle binding, flow cytometry; active compounds read low | response (vesicle binding), % at 7 µM | actives 0.068% (n = 330,000) | AID 2052;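 active means response, share of CD8 T cells binding vesicles, and their 90th percentile fluorescence all below set limits, cut at about 80% in these data, passing the limit was not always enough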;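 further: values below 100% mean blocked vesicle binding to the CD8+ T cells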
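Read-out – percent CD8+ FL2 mean versus row control · System – murine 2C transgenic CD8+ T lymphocytes · Times – 1.5 h cell–vesicle binding at 37 °C, then 20 min icy labelling · Control set – naked vesicles low, QL9 vesicles with vehicle high · Detection – cytometric PE anti-B7-1 and Alexa647 anti-CD8 signals after 1% paraformaldehyde fixation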
V-ATPase pHluor = alters yeast V-ATPase proton transport; S. cerevisiae, pHLuorin cytosolic pH fluorescence; response, % at 10 µM; actives 0.37% (n = 350,000); AID 504577; in the data active means response mostly above about 7.3%, no sharp cut-off; inactive means mostly below about 5.4%; further: actives read high
rCAG binder = r(CAG) repeat RNA binding. TO-PRO-1 dye displacement fluorescence. inhibition, % at 3 µM. actives 1.3% (n = 370,000);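 active means inhibition above the plate cutoff, the mean of all test compounds on that plate plus 3 SD, cut at about 35% in these data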;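 further: 0% = DMSO alone and 100% = 100 µM mitoxantrone as full dye displacement; higher means more dye released from RNA so lower well fluorescence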
rCAG bind conf = r(CAG) RNA repeat binding, confirmation; shares compounds with rCAG binder; TO-PRO-1 dye displacement fluorescence; inhibition, % at 3 µM; actives 70% (n = 4,300);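 active means inhibition above a per-plate cutoff, the mean inhibition of sample wells plus 3 SD, cut at about 35% in these data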;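 further: loss of TO-PRO-1 fluorescence as compound displaces dye from 1x1 AA loop RNA; 0% = DMSO only wells and 100% = 100 µM mitoxantrone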
DNA CAG counter = counter-screen for rCAG RNA binders: DNA CAG dye complex inhibitors; actives 94% (n = 4,300); AID 652068; d(CAG) DNA oligo TO-PRO-1 dye displacement, fluorescence; shares compounds with rCAG binder; inhibition, % at 3 µM;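 active means inhibition above its plate's cutoff, the mean test-well inhibition plus 3 SD, cut at about 4.8% in these data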;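 further: 0% = DNA dye mix with DMSO and 100% = 100 µM mitoxantrone; hits displace the dye from DNA and so lower well fluorescence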
dCAG dye DR = disrupts DNA CAG TO-PRO-1 complex in dose response | shares compounds with rCAG binder | DNA CAG/GTC duplex TO-PRO-1 dye displacement fluorescence | IC50, µM | actives 20% (n = 250); in the data active means IC50 below about 10 µM
Starred values were filed as active, the others as inactive; / = no result shown. This is a sample that favours compounds with a hit; in the whole collection about 3.8% have one here.

SMILES | Granule exo inh | B2AR ag | MPTP block | T cell modulator | V-ATPase pHluor | rCAG binder | rCAG bind conf | DNA CAG counter | others
CC(C)CSc1nnc(-c2ccco2)n1C | / | / | / | / | / | -0.2 | / | /
Cc1ccc(F)c(S(=O)(=O)NC(=O)C2(C)CCN2C(=O)C2(c3ccc(Cl)cc3)CCC2)c1 (stereo not drawn) | 13.2 | / | 0.3 | / | / | 36.1* | 62.6* | 24.1*
O=C(Cc1c[nH]c2ccccc12)Nc1ccc(Nc2cccnc2)c(-c2cc(F)cc(F)c2)c1 | / | / | / | / | / | 12.8 | / | /
CC(C)C[C@@H]1COc2cc(Br)ccc2S(=O)(=O)N1Cc1cn(Cc2ccccc2)nn1 | / | / | / | / | / | 4.0 | / | /
COC(=O)c1c(NC(=O)C2CCCCC2C(=O)O)sc2c1CCCCC2 (stereo not drawn) | 1.6 | 8.7 | -2.9 | 489.5 | 2.6 | 47.8* | 32.6 | 5.7*
C[C@@H]1CCCCO[C@H](CN(C)Cc2ccc(C(=O)O)cc2)[C@H](C)CN([C@@H](C)CO)C(=O)c2cc(NC(=O)Nc3ccc(C(F)(F)F)cc3)ccc2O1 | -0.5 | / | 0.2 | / | 0.9 | 49.8* | 53.0* | 14.7*
Cc1ccc(S(=O)(=O)NC(=O)c2cc(C)n(-c3cc(S(=O)(=O)N4CCOCC4)ccc3N3CCCC3)c2C)cc1 | -2.0 | -5.8 | -2.6 | 369.1 | -1.2 | 36.2* | 49.1* | 15.3*
Cc1ccc(N2CC(C(=O)Nc3ccc(S(=O)(=O)Nc4nccs4)cc3)CC2=O)cc1C (stereo not drawn) | 2.7 | 0.4 | -1.8 | 327.5 | -5.1 | 47.6* | 64.4* | 18.9*
COC(=O)[C@]12C[C@H](CC(=O)NCC34CC5CC(CC(C5)C3)C4)C(=O)N(CCC3=CCCCC3)C1=C[C@H](C1CCCC1)O[C@@H]2C | / | / | / | / | / | 12.3 | / | /
COC(=O)C1=C(C)N(Cc2ccccc2C(F)(F)F)C(=NCc2ccc(C(F)(F)F)cc2)NC1c1ccccc1 (stereo not drawn) | / | / | / | / | / | 2.4 | / | /
COc1ccc2c(c1)C(=O)N(CCc1ccc(S(=O)(=O)NC(=O)NC3CCCCC3)cc1)C(=O)C2(C)C | -2.7 | -5.2 | 0.2 | 301.8 | -6.3 | 38.1* | 52.8* | 14.8*
CCO/C(=C/c1sc2ccc(OC)cc2[n+]1CCCS(=O)(=O)[O-])CC | -1.0 | -11.7 | -1.4 | 314.3 | 5.1 | 16.4 | / | /
NCc1csc(NC(=O)Nc2cccc(C(F)(F)F)c2)n1 | -9.7 | / | 3.9 | / | / | 53.4* | 50.5* | 10.8* | dCAG dye DR=>29.9
COc1ccc(-c2csc(NC(=S)NC(=O)/C=C/c3ccco3)n2)cc1Br | -1.7 | 35.2 | 0.8 | 153.2 | 0.3 | 66.8* | 33.5 | 16.3*
Cc1ccc(-c2nc(Nc3cccc(O)c3)c3ccccc3n2)cc1 | 13.3 | 11.1 | 2.0 | 203.5 | -1.0 | 37.1* | 32.3 | 10.2*
CCCCNC(=O)CSc1nc2c(sc(=S)n2-c2cc(Cl)ccc2OC)c(=O)[nH]1 | 2.5 | 0.0 | 1.3 | 278.6 | -3.5 | 43.6* | 42.8* | 12.1*
Cc1ccc(F)c(S(=O)(=O)NC(=O)C2(C)CCN2C(=O)C2(c3ccc(Cl)cc3)CC2)c1 (stereo not drawn) | -2.2 | / | 0.2 | / | / | 36.4* | 34.7* | 7.6*
COC(=O)CSc1nnc(-c2ccc(NS(=O)(=O)c3c(C(C)C)cc(C(C)C)cc3C(C)C)cc2)o1 | / | / | / | / | / | 21.8 | / | /
O=C(O)CSC(C(=O)Nc1ccc(Br)cc1)c1ccc(Cl)cc1 (stereo not drawn) | -0.4 | 0.7 | 3.7 | 255.2 | -2.0 | 37.2* | 24.1 | 5.4*
S=C(Nc1ccccc1)OC1CCC12CCC(c1ccccc1)CC2 (stereo not drawn) | / | / | / | / | / | 5.1 | / | /
COc1ccccc1N=Cc1nc(-c2ccccc2)oc1OC(C)=O | 4.5 | 6.9 | 22.4 | 500.9 | -0.8 | 4.4 | / | /
Cc1ncc(CO)c2c1Oc1nc(-c3ccccc3)nc(SCC(=O)Nc3cccc(O)c3)c1C2 | 43.5 | 5.5 | -1.0 | 220.9 | -2.4 | 58.1* | 29.8 | 16.9*
Cc1c(NS(=O)(=O)c2ccc(Br)cc2)c(=O)n(-c2ccccc2)n1C | -2.4 | -3.0 | 0.5 | 195.1 | 5.7 | -3.5 | / | /
O=C(O)c1cc(-c2c[nH]c3ccccc23)nc2cc3ccccc3cc12 | -1.1 | 3.5 | 1.3 | 297.3 | -1.9 | 54.4* | 35.1* | 12.5*
COc1ccccc1/C=C/C(=O)Nc1ccc(S(=O)(=O)Nc2cc(C)on2)cc1 | -5.4 | 0.1 | 0.5 | 130.5 | -1.9 | 53.4* | 48.4* | 11.6*
SMILES | Granule exo inh | B2AR ag | MPTP block | T cell modulator | V-ATPase pHluor | rCAG binder | rCAG bind conf | DNA CAG counter | others
O=C(Nc1ccccc1C(=O)O)c1cc(S(=O)(=O)N2CCCCC2)c(Cl)cc1Cl | 0.7 | 6.1 | 1.4 | 320.6 | -1.1 | 70.2* | 61.6* | 20.1*
O=S(=O)(O)c1ccc(N2N=C(c3ccccc3)CC2c2ccccc2)cc1 (stereo not drawn) | 2.7 | 0.9 | 1.2 | 470.7 | -5.7 | 78.5* | 56.2* | 19.5*
CCOC(=O)C1CCCN(C/C(O)=C(\C#N)c2nc(-c3ccc(Cl)cc3)cs2)C1 (stereo not drawn) | 2.6 | 6.2 | 7.5 | 250.3 | -4.9 | 35.1* | 57.8* | 17.1*
Nc1c(C(=O)NCC2CCCO2)c2nc3ccccc3nc2n1/N=C/c1ccncc1 (stereo not drawn) | 1.5 | 19.4 | 4.5 | / | -3.5 | 4.6 | / | /
CNc1ccc(Br)cc(C(=O)/C=C/c2cccc(Cl)c2Cl)c1=O | 98.2* | -115.4 | 3.8 | / | -1.2 | 48.1* | 50.1* | 23.2*
Cc1cc(NS(=O)(=O)c2ccc(NC(=O)Cc3ccccc3)cc2)no1 | / | / | / | / | / | 3.7 | / | /
CCOC(=O)C1=C(N)n2c(s/c(=C\c3ccco3)c2=O)=C(C(=O)OCC)C1c1ccco1 (stereo not drawn) | 1.6 | 22.9 | 2.4 | 370.2 | -2.7 | / | / | /
CC(=O)OC(C)C1C2=C(C(=O)CC1(C)O)C(=O)c1c(ccc(-c3ccc4c(c3O)C(=O)C3=C(C4=O)C(C(C)OC(C)=O)C(C)(O)CC3=O)c1O)C2=O (stereo not drawn) | -8.1 | 13.0 | 2.9 | / | 0.0 | 58.5* | 67.4* | 33.6* | dCAG dye DR=8*
CCCCCCCCCCCCCCCCCCNc1ccn(C2OC(COP(=O)(O)OCC3OC(n4cc(F)c(=O)[nH]c4=O)CC3O)C(O)C2O)c(=O)n1 (stereo not drawn) | 6.4 | -2.5 | -7.4 | / | -6.8 | 54.6* | 61.4* | 35.6*
O=Cc1ccc(OCc2nnc(-c3ccccc3Br)o2)cc1 | -7.7 | 20.5 | 0.2 | 308.2 | -4.9 | -1.0 | / | /
COc1ccc(/C=C2\SC(=O)N(CCC(=O)Nc3ccc(S(=O)(=O)Nc4nccs4)cc3)C2=O)cc1 | -3.2 | 6.7 | 8.4 | 216.9 | 1.1 | 80.5* | 79.2* | 45.2*
CCN=c1scc(C)n1/N=C/c1cc(Br)c(O)c(Br)c1 | 0.6 | 5.6 | 0.6 | 579.9 | -2.1 | 35.9* | 41.6* | 18.2*
O=C(OCc1cc(=O)n2c(n1)sc1ccccc12)c1ccc(O)cc1 | -1.5 | -14.4 | 1.0 | 118.8 | 5.7 | 21.5 | / | /
